Series [1] concerns the target Free fatty acid receptor 1 (Homo sapiens) (UniProt O14842). As to the kind of experiment: Agonist activity at human FFA1 receptor expressed in CHO cells assessed as intracellular calcium influx at 100 nM measured for 90 sec by Fluo-4-AM dye based FLIPR assay relative to control. It counts as functional, cell-based. A digest of the protocol:
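CHO cells stably expressing human FFA1 (NM_005303), 15 K cells/well, grown 12 h at 37 °C in 5% CO2, then HBSS wash. Ca2+ signal read by FLIPR for 90 s after addition. Activity = (test − vehicle)/(10 µM γ-linolenic acid − vehicle) × 100; mean of three independent experiments.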
In general terms: A change in cytosolic calcium serves as a functional read-out for many receptors and channels.

The nature of series [2]: 1-octanol-phosphate buffer distribution coefficient, log D of compound at 100 uM at pH 7.4 after 24 hrs by HPLC based shake flask method. It counts as physicochemical. A digest of the protocol: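 Final concentration 100 µM, diluted from 10 mM DMSO stock, in 1:1 0.01 M phosphate buffer pH 7.4 and 1-octanol. Shaken 700 rpm for 24 h, then 1 h phase separation. Octanol phase diluted ×10 before HPLC, buffer phase injected directly, each in duplicate. LogD = octanol/buffer peak area at 254 nm, corrected with two calibration points; three independent experiments.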

The subject of series [3] is Mus musculus. As to the kind of experiment: Hypoglycemic effect in normal ICR mouse assessed as decrease in blood glucose AUC (0 to 2 hrs) at 50 mg/kg, po administered as single dose 30 mins prior to glucose challenge by OGTT relative to control. It counts as functional. Also on record: scale not given: the % may be the effect or the level left. A digest of the protocol: (§1)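 Ten-week-old male ICR mice, fasted 12 h, randomized n = 6 per group. Single oral dose in 0.5% CMC given 30 min before oral glucose 3 g/kg. Tail-vein blood glucose measured by test strips at −30, 0, 15, 30, 45, 60 and 120 min; AUC0-2h calculated; mean ± SEM, Student's t-test vs vehicle.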

The test system of series [4] is Mus musculus. As to the kind of experiment: Hypoglycemic effect in normal ICR mouse assessed as decrease in plasma glucose level at 50 mg/kg, po administered as single dose 30 mins prior to glucose challenge by OGTT relative to control. Format: functional, organism-based. The conditions noted are these: TDE = time-dependent effect. In outline: as §1
For series [5], the system named is Mus musculus. As to the kind of experiment: Hypoglycemic effect in fasting STZ-induced type-2 diabetic C57BL/6 mouse assessed as decrease in blood glucose AUC (0 to 2 hrs) at 20 mg/kg, po administered as single dose 30 mins prior to glucose challenge measured by OGTT relative to control. Format: functional. Also on record: scale not given: the % may be the effect or the level left. In outline: (§2)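 Male C57BL/6 mice on high-fat diet (45% kcal fat) for 4 weeks, then STZ 80 mg/kg i.p., then high-fat diet another 4 weeks. Fasting glucose ≥11.1 mmol/L taken as diabetic. Fasted 12 h, n = 6 per group. Oral dose in 0.5% CMC 30 min before oral glucose 2 g/kg. Tail-vein glucose by test strips at −30, 0, 15, 30, 45, 60 and 120 min; AUC0-2h; mean ± SEM.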

Series [6] concerns Mus musculus. As to the kind of experiment: Hypoglycemic effect in fasting STZ-induced type-2 diabetic C57BL/6 mouse assessed as decrease in blood glucose AUC (0 to 2 hrs) at 50 mg/kg, po administered as single dose 30 mins prior to glucose challenge by OGTT relative to control. Format: functional. Also on record: scale not given: the % may be the effect or the level left. A digest of the protocol:
as §2

The structures appear in SMILES notation.

For orientation: logD means lipophilicity at a set pH, counting ionised and neutral species.

Free fatty acid receptor 1 (Homo sapiens), sequence (O14842 whole entry): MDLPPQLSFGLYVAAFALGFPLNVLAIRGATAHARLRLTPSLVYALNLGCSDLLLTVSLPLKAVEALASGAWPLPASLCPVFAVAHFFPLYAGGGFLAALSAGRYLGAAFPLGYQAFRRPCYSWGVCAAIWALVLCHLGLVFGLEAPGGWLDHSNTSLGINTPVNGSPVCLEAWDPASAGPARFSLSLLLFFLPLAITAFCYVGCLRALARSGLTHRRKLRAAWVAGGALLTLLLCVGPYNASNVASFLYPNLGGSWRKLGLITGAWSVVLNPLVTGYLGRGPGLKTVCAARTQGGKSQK

`Cc1ccc(Cl)cc1-n1cc(COc2ccc3c(c2)OCC3CC(=O)O)nn1` (stereo unspecified): the Activity was 33.8% in series [1], 16.8% in series [3] and “Tde” in series [4]. The same molecule gave a logD at 24 h, 100 µM in series [2] of 2.08. In the case of `O=C(O)COc1ccc(OCc2cn(-c3cccc(Cl)c3)nn2)cc1F`, the Activity in series [1] turned out to be 22.7%.

As for `O=C(O)CC1COc2cc(OCc3cn(-c4ccccc4)nn3)ccc21` (stereo unspecified), the Activity in series [1] stood at 0.76%. As for `O=C(O)CC1COc2cc(OCc3cn(-c4cccc(Cl)c4)nn3)ccc21` (stereo unspecified), the Activity in series [1] was 22.8%. In series [2], the log distribution coefficient (logD) at 24 h, 100 µM came out at 1.09.

Turning to `O=C(O)COc1ccc(OCc2cn(-c3ccc(Cl)cc3)nn2)cc1`, the Activity in series [1] came to 19.4%. Take `O=C(O)COc1ccc(OCc2cn(-c3ccc(Cl)cc3)nn2)cc1F`: the Activity in series [1] is 26.1%; in series [4], “Tde”. In series [2], the pH-dependent lipophilicity (logD) at 24 h, 100 µM was determined as 1.37. Take `COc1ccccc1-n1cc(COc2ccc(OCC(=O)O)c(F)c2)nn1`: in series [1], the Activity came to 14.6%. As for `O=C(O)COc1ccc(OCc2cn(-c3ccc(F)cc3)nn2)cc1F`, the Activity in series [1] turned out to be 20.4%. The molecule further had a log distribution coefficient (logD) at 24 h, 100 µM in series [2] of 0.92. As for `COc1cccc(-n2cc(COc3ccc4c(c3)OCC4CC(=O)O)nn2)c1` (stereo unspecified), the Activity in series [1] came to 19.4%. As for `O=C(O)CC1COc2cc(OCc3cn(-c4ccc(Cl)cc4)nn3)ccc21` (stereo unspecified), the values for the Activity in series [1] and in series [4] were 24.7% and “Tde”, respectively.

On to `O=C(O)CC1COc2cc(OCc3cn(-c4c(Cl)cccc4Cl)nn3)ccc21` (stereo unspecified), for which, in series [1], the Activity is 21.7%. This molecule also came in with a logD at 24 h, 100 µM in series [2] of 1.96. For the molecule `Cc1cccc(-n2cc(COc3ccc(OCC(=O)O)cc3)nn2)c1`, in series [1], the Activity came out at 11.8%. Same read-out and setting: under `O=C(O)COc1ccc(OCc2cn(-c3ccccc3)nn2)cc1` stands 0.64%; under `O=C(O)COc1ccc(OCc2cn(-c3ccccc3Cl)nn2)cc1F`, 11.3%. `CCOc1ccc(-n2cc(COc3ccc(OCC(=O)O)c(F)c3)nn2)cc1`: the Activity in series [1] worked out at 7.62%. Turning to `O=C(O)COc1ccc(OCc2cn(-c3ccccc3)nn2)cc1F`, the Activity in series [1] was 5.83%. This molecule also showed a logD at 24 h, 100 µM in series [2] of -0.23. In the case of `Cc1cc(OCCCS(C)(=O)=O)cc(C)c1-c1cccc(COc2ccc3c(c2)OC[C@H]3CC(=O)O)c1` [FASIGLIFAM], the Activity in series [5] is 32.5%. With `Cc1ccc(-n2cc(COc3ccc(OCC(=O)O)cc3)nn2)cc1`, the Activity in series [1] was 16.4%. The molecule also had a logD at 24 h, 100 µM in series [2] of 0.89. In the case of `O=C(O)CC1COc2cc(OCc3cn(-c4ccc(OCc5ccccc5)cc4)nn3)ccc21` (stereo unspecified), the Activity in series [1] came to 3.67%.

`O=C(O)CC1COc2cc(OCc3cn(-c4ccccc4F)nn3)ccc21` (stereo unspecified): in series [1], the Activity was 6.69%. Same read-out and setting: under `CC(C)(C)c1ccc(-n2cc(COc3ccc(OCC(=O)O)c(F)c3)nn2)cc1` stands 4.53%. `COc1cccc(-n2cc(COc3ccc(OCC(=O)O)c(F)c3)nn2)c1`: the Activity is 24.4% in series [1] and “Tde” in series [4]. The molecule also displayed a logD at 24 h, 100 µM in series [2] of 0.52. Regarding `O=C(O)COc1ccc(OCc2cn(-c3c(Cl)cccc3Cl)nn2)cc1F`, the Activity in series [1] was 29.7%; in series [3] it was 17.7%; in series [4], “Tde”. The same molecule returned a logD at 24 h, 100 µM in series [2] of 2.16.

Consider `O=C(O)COc1ccc(OCc2cn(-c3ccc(F)cc3)nn2)cc1`, for which the Activity in series [1] was 13.8%. Still for that read-out and setting: under `O=C(O)CC1COc2cc(OCc3cn(-c4ccccc4Cl)nn3)ccc21` (stereo unspecified) stands 9.34%. Consider `Cc1ccc(Cl)cc1-n1cc(COc2ccc(OCC(=O)O)c(F)c2)nn1`, for which the Activity in series [1] was 36.1%; in series [3], 21.4%; in series [6], 14.2%; in series [4] it was “Tde”. The same molecule yielded a logD at 24 h, 100 µM in series [2] of 1.95.

The values are drawn from ChEMBL document CHEMBL4428117, “Discovery of novel free fatty acid receptor 1 agonists bearing triazole core via click chemistry” (Bioorg Med Chem, 2016).
